High-throughput results deposited in PubChem BioAssay by several laboratories.
FGF22 binding-1: shifts melting point of recombinant human FGF22; Q9HCT0; recombinant FGF22 thermal shift, SYPRO orange fluorescence; percent of sucrose octasulfate shift, DMSO zero; activity (Tm shift, normalised), % at 9.99 µM; 340,000 compounds, 1.5% hits;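 active means mean Tm shift, scaled 0 neutral to 100 positive control, at about 1.3% or above, every replicate too, limit read from the data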
Target sequence (Q9HCT0 whole entry, looked up): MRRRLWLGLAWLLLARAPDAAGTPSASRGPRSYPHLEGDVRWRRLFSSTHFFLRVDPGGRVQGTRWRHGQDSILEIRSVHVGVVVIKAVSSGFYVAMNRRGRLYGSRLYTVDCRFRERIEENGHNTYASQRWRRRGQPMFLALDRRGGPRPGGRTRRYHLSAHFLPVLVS
NR2E3 ag-1: activates human NR2E3 receptor; Q9Y5X4; CHO-S Gal4-NCOR/VP16-NR2E3 two-hybrid, luciferase; inhibition of corepressor binding, % at 3.98 µM; 360,000 compounds, 0.35% hits; AID 602229;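 active means inhibition above the mean of all tested compounds plus 3 SD, cut at about 70% in these data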;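 further: 0% = DMSO with NR2E3 transfected cells and 100% = cells lacking NR2E3 construct; higher means lower luciferase signal from less NR2E3 corepressor binding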
Target sequence (Q9Y5X4 whole entry, looked up, the tested form may be a part): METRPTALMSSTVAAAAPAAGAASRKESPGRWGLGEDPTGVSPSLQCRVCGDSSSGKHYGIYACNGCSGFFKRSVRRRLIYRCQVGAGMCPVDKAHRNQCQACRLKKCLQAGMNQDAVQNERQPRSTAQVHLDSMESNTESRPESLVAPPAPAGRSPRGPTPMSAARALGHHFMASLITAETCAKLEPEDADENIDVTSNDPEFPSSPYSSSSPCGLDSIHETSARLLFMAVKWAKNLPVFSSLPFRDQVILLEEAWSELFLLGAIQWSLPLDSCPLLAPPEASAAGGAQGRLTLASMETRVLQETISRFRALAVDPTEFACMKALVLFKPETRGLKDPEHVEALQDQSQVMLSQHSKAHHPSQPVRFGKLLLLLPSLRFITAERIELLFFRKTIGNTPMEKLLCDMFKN
697 NFkB inh: lowers PMA/ionomycin-induced NF-kB signal in 697 B cells. inhibition, % at 4 µM. 697 B-cell NF-kB luciferase reporter, 16 h. 330,000 compounds, 0.33% hits; in the data active means inhibition above about 35%
Jurkat NFkB inh: inhibitors of the PMA/ionomycin-induced NF-kB reporter in Jurkat cells; 330,000 compounds, 0.53% hits; PMA/ionomycin-induced NF-kB luciferase reporter, luminescence; AID 435003; inhibition, % at 4 µM; in the data active means inhibition above about 50%
miR-122 sensor: miR-122 inhibition in Huh7 cells; Huh7 miR-122 Renilla luciferase sensor, 48 h; neutral wells = 0, positive control = 100; AID 602342; activation (reporter increase), % at 12.5 µM; 340,000 compounds, 0.3% hits;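 active means mean replicate activation score at least 90 and every replicate individually at or above 90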;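 further: higher luciferase means less miR-122 activity so hits act as miR-122 inhibitors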
NR2E3 ag-2: NR2E3 (human) agonism; inhibition of corepressor binding, % at 4.78 µM; 320,000 compounds, 0.12% hits; GST-NR2E3/biotin-RetCOR TR-FRET, 1536-well;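 active means percent inhibition above the cutoff of mean plus 3 SD of all tested compounds, set per screening campaign, cut at about 20% in these data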;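 further: 0% = DMSO wells and 100% = biotin wells as full block of FRET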
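Test system: GST-NR2E3 and biotin-RetCOR proteins | Quantity: 1.35 nM GST-tagged NR2E3 final | Medium: Tris pH 7.5 | Also added: 7 nM biotin-RetCOR | Dosing: Compound at 4.8 µM, single dose | Timing: 5 h at 4 °C | Detection: Time-resolved FRET | Read-out basis: Percent inhibition | Benchmarks: Biotin wells as high control, 0.6% DMSO wells as low control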
NR2E3 ag confirm: confirmation of human NR2E3 agonists; inhibition, % at 3.98 µM; CHO-S mammalian two-hybrid NR2E3-NCOR, luciferase luminescence; shares compounds with NR2E3 ag-1; 2,300 compounds, 51% hits;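 active means average inhibition above a cutoff equal to the mean inhibition of all tested compounds plus one SD, cut at about 70% in these data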;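 further: 0% = DMSO in NR2E3 cells and 100% = DMSO in cells lacking NR2E3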
GAL4-VP16 luc: reduces GAL4-VP16 reporter signal in NR2E3 counterscreen; shares compounds with NR2E3 ag-1; CHO-S GAL4-VP16 luciferase reporter, luminescence; inhibition, % at 3.98 µM; 2,300 compounds, 29% hits;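 active means mean inhibition above a cutoff equal to the average over all tested compounds plus one standard deviation, cut at about 70% in these data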;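 further: luciferase from a UAS reporter driven by GAL4-VP16 transactivation; 0% = DMSO with VP16-transfected cells and 100% = DMSO with cells lacking VP16; higher means less reporter light so more repression of VP16 activity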
miR-27b select: miR-27b effect in Huh7 as miR-122 inhibitor selectivity check. relative miR-27b level (unnormalised ratio), ratio at 35 µM. shares compounds with miR-122 sensor. Huh7 miR-27b levels, qRT-PCR, 48 h. AID 687039. 35 tested, under 10 active;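 active means compounds lowering miR-27b whose fitted half-maximal dose is at most twice their top tested dose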
FGF22 binding-2: binds human FGF22 shifting its melting temperature. 1,000 compounds, 2% hits. shares compounds with FGF22 binding-1. recombinant FGF22 thermal shift, SYPRO orange fluorescence. thermal shift activity, °C (ΔTm) at 38 µM;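 active means fitted rise in melting shift crosses a set limit at or below the top valid dose tested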
TSA no protein: counter-screen for FGF22 binders: compound-only thermal shift, no protein | shares compounds with FGF22 binding-1 | compound-only SYPRO orange thermal shift counter-screen | 1,000 compounds, 2% hits | AC50, µM (top dose mostly 38 µM);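 active means rising signal whose fitted curve reaches the 0.54 level within the top valid dose, showing a melting point, actives reach about 13 µM in these data; inactive means the rest, including activity in the opposite direction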; further: value is where the raw curve crosses a fixed level and not half-maximal
Starred values were filed as active, the others as inactive; i = inactive; nt = no result given; [ ] = another dose, or the depositor's remark. The list is not random: actives were taken first. Their share in the collection is about 2.2%.

SMILES | FGF22 binding-1 | NR2E3 ag-1 | 697 NFkB inh | Jurkat NFkB inh | miR-122 sensor | NR2E3 ag-2 | miR-27b select | others
CC1CCCCN1S(=O)(=O)c1ccc(N(C(=O)c2cnccn2)C(C(=O)NC2CCCCC2)c2cccs2)cc1 (centres undefined) | nt | 57.8 | 14.6 | -4.2 | nt | -2.3 | nt | NR2E3 ag confirm=52.6;GAL4-VP16 luc=-3.6
Cc1ccc(C)c(S(=O)(=O)Nc2ccc3cn[nH]c3c2)c1 | 0.1 | 12.8 | -23.8 | -0.1 | 153.2* | 5.3 | 1.26
Cc1cc(Cl)c(Cl)cc1S(=O)(=O)NCCCn1ccnc1 | -0.1 | 26.9 | -8.9 | 13.1 | 132.0* | 4.6 | 0.869
COc1ccc(NC(=O)N(C)C[C@H]2Oc3ccc(NS(C)(=O)=O)cc3CC(=O)N([C@H](C)CO)C[C@@H]2C)cc1 | -0.4 | nt | nt | nt | -3.8[16.7 µM] | nt | nt
COc1ccc(S(=O)(=O)N(C)C[C@@H]2Oc3c(NC(=O)c4ccncc4)cccc3C(=O)N([C@H](C)CO)C[C@H]2C)cc1 | -0.1 | nt | nt | nt | -1.8[16.7 µM] | nt | nt
Cc1cccc(NS(=O)(=O)c2cc3c(cc2C)NC(=O)CO3)c1 | 0.3 | 6.1 | -12.0 | 8.0 | 107.1* | 0.0 | 0.687
CCOc1ccc(C)cc1S(=O)(=O)NC1CCCCC1 | nt | -4.0 | 4.7 | 11.8 | 282.6* | 2.4 | 0.52
CC(=NNC(=S)Nc1cccc(C)c1)c1ccccn1 | -0.2 | 66.7 | nt | nt | nt | nt | nt | NR2E3 ag confirm=-63.2;GAL4-VP16 luc=-21.8
Cc1cc(C)c(C)c(S(=O)(=O)NC2CCCCC2)c1C | 0.0 | -51.4 | 15.8 | -20.9 | 92.9* | nt | 0.681
O=C(Nc1ccc(N2CCOCC2)c(S(=O)(=O)Nc2cc(Cl)ccc2Cl)c1)c1cccnc1 | 0.5 | 3.5 | 5.7 | -9.3 | 325.0* | 0.3 | 0.988
Cc1ccc(S(=O)(=O)N(C)C[C@H]2OCCCC[C@H](C)Oc3ccc(NC(=O)CCC(F)(F)F)cc3C(=O)N([C@H](C)CO)C[C@@H]2C)cc1 | nt | nt | nt | nt | 8.4[16.7 µM] | nt | nt
CCCOC(=O)c1ccc(Oc2cn[nH]c2-c2ccc(O)cc2O)cc1 | 1.5* | 57.9 | -17.8 | 23.3 | 6.0 | 2.5 | nt | NR2E3 ag confirm=4.5;GAL4-VP16 luc=34.0;FGF22 binding-2=0.402;TSA no protein=i
CCCNC(=O)[C@@H]1[C@@H](CO)[C@@H]2Cn3c(ccc(-c4ccccc4OC)c3=O)[C@H]1N2C(=O)NCCC | 0.3 | nt | nt | nt | 2.1[16.7 µM] | nt | nt
CC=Cc1ccc2n(c1=O)C[C@H]1[C@H](CO)[C@@H](C(=O)NCc3ccc(F)cc3)[C@@H]2N1CC (mixture of isomers) | -0.2 | nt | nt | nt | 0.9[16.7 µM] | nt | nt
Cc1cc(C(C)(C)C)cc(S(=O)(=O)NCCO)c1C | nt | 3.0 | 6.9 | -1.0 | 93.4* | 0.3 | 0.935
COc1ccc(C(=O)Cn2c(C(C)=O)nc3ccccc32)cc1 | -0.2 | 63.0 | nt | nt | -2.5 | nt | nt | NR2E3 ag confirm=15.1;GAL4-VP16 luc=7.8
Cc1cccc(CS(=O)(=O)c2ncc(Cl)c(C(=O)Nc3c(C)cccc3C)n2)c1 | -0.3 | 17.0 | -50.3 | 26.9 | nt | 0.6 | nt
COc1ccc(C)cc1NS(=O)(=O)c1ccc2c(c1)N(C)CCO2 | 0.0 | 29.5 | -24.7 | 4.2 | 148.9* | -1.9 | 1.23
CCn1c(=O)cc(OCC(=O)Nc2ccc3c(c2)OCCO3)c2ccccc21 | nt | 2.9 | 30.7 | -1.0 | -1.7 | -0.7 | nt
Nc1c(S(=O)(=O)c2cccs2)c2nc3ccccc3nc2n1Cc1ccccc1 | nt | 2.6 | 29.3 | -5.0 | 321.1* | 1.2 | 0.432
CN1C(=O)c2cccc3c(S(=O)(=O)NCCc4ccccc4)ccc1c23 | -0.3 | 11.5 | 14.2 | -6.4 | 117.1* | 1.0 | 0.643
